Screening results as filed in PubChem BioAssay.
NALP3 yeast inh: NALP3 inflammasome inhibitors in reconstituted yeast, primary screen, luminescence, uHTS. AID 2825, 2010. inhibition, % at 10 µM. Yeast reconstituted NLRP3/ASC/caspase-1, beta-gal luminescence, 24 h. 330,000 compounds, 0.39% hits;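 active = inhibition of 50% or more; inactive = inhibition below 50%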;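 also: plate controls were induced DMSO wells for no effect and uninduced yeast grown without galactose for full effect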
PolyA inhibitor: polyadenylation inhibitors in yeast reporter cells, primary screen, luminescence, S. cerevisiae | S. cerevisiae SKY197-pL101 polyadenylation reporter, beta-gal luminescence; efflux-impaired pdr1/pdr3 knockout yeast; score 100 = 6 SD above DMSO | activity score, % at 12 µM | 300,000 compounds, 0.02% hits;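 active = lowest replicate activity score at least 50, where 100 means six control SD above control mean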;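 also: yeast exposed to compound for 9 h at 30 °C; higher score means more reporter readthrough which indicates perturbed polyadenylation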
IMP-1 inh: IMP-1 metallo-beta-lactamase inhibitors, primary screen, biochemical, epi-absorbance readout, Pseudomonas aeruginosa enzyme; purified IMP-1, nitrocefin hydrolysis, epi-absorbance fluorescence; inhibition, % at 5.6 µM; 290,000 compounds, 0.45% hits; AID 1556, 2009;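 active = inhibition above the mean plus 3 SD of all compounds in the same screening run, cut at about 4.5% in these data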;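 also: 0% = IMP-1 with DMSO and 100% = DMSO wells lacking enzyme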
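System – purified recombinant IMP-1 beta-lactamase · Input – IMP-1 dispensed at 0.2 nM · Timing – 15 min preincubation plus 25 min reaction at 25 °C · Signal – Epi-absorbance fluorescence, 480 nm excitation, 530 nm emission · Measure – percent IMP-1 inhibition derived from blank-referenced optical density · Controls – Enzyme-plus-DMSO low control, enzyme-free DMSO high control · Replication – singlicate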
NALP1 inh: NALP1 inflammasome inhibitors in reconstituted yeast, colorimetric, S. cerevisiae, triplicate retest | S. cerevisiae NALP1/ASC/caspase-1 growth, X-gal OD620, 72 h | inhibition, % at 10 µM | 280,000 compounds, 0.61% hits | AID 2071, 2009; in the data active = inhibition mostly above about 24%, no sharp cut-off; inactive = mostly below about 32%
VIM-2 inhibitor: VIM-2 metallo-beta-lactamase inhibitors, primary screen, biochemical, epi-absorbance readout, Pseudomonas aeruginosa enzyme; 290,000 compounds, 0.89% hits; inhibition, % at 5.6 µM; AID 1527, 2009; purified VIM-2, nitrocefin hydrolysis, epi-absorbance fluorescence;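 active = inhibition above the mean of all tested compounds plus 3 SD, cutoff set per screening run, cut at about 7.5% in these data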;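 also: red hydrolysis product quenches plate fluorescence so inhibitors raise well fluorescence; 0% = enzyme with DMSO and 100% = DMSO without enzyme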
Mot1-301 SUMO: yeast Mot1-301 growth rescue at high temperature, primary screen, SUMOylation pathway inhibitor project, S. cerevisiae, ATP luminescence, 38.5C | S. cerevisiae Mot1-301 growth rescue; percent above DMSO median, 100 means doubled | growth rescue, % at 18.8 µM | 320,000 compounds, 1% hits | AID 2716, 2010;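 active = every valid replicate shows activation above 250% relative to neutral control wells; inactive = the rest, any valid replicate at or below 250%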;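 also: OY570 slx delta 5 strain wells were the positive control but not used for scaling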
NALP3 confirm: NALP3 inhibitors retested in yeast, confirmation, luminescence, single concentration; shares compounds with NALP3 yeast inh; yeast expressing human NALP3; inhibition, % at 10 µM; 1,300 compounds, 81% hits; AID 435006, 2010; in the data active = inhibition above about 48%
Casp1 ASC ctr: CASP1-PYCARD signaling inhibition in yeast, confirmatory test, counterassay for NLRP3 inhibitor program, one-dose. shares compounds with NALP3 yeast inh. yeast expressing Caspase-1-ASC, luminescence counter screen. inhibition, % at 10 µM. 1,000 compounds, 66% hits
NALP3 yeast rt: NALP3 inhibitors in yeast, repeat test, confirmation, luminescence, single concentration, retest | yeast expressing human NALP3, luminescence read-out | AID 488794, 2010 | shares compounds with NALP3 yeast inh | 1,000 compounds, 53% hits | inhibition, % at 10 µM
* = called active by the depositor; . = not tested or not shown. Hits are enriched below; roughly 2.9% of the tested compounds scored in any of these assays. Rule as the data show it, unless noted: active = inhibition above about 50%; inactive = the rest.

SMILES	NALP3 yeast inh	PolyA inhibitor	IMP-1 inh	NALP1 inh	VIM-2 inhibitor	Mot1-301 SUMO	NALP3 confirm	Casp1 ASC ctr	NALP3 yeast rt
Cc1ccc(OCC(=O)Nc2nnc(S(=O)(=O)N3CCC(C)CC3)s2)cc1	9	-16	-3	5	-4	-23	.	.	.
C=CCc1c(C)nc(C)nc1N/N=C/c1ccccc1O	55*	-52	-3	42	-4	5	57*	38	55*
COc1ccc(-c2nnnn2C)cc1S(=O)(=O)Nc1ccc(C)cc1C	3	-7	-2	5	0	-6	.	.	.
O=C(NC(=S)NNC(=O)c1ccccc1O)c1ccc(F)cc1	50*	7	-6	-1	0	12	67*	47	52*
COc1nc(-c2ccccc2)ncc1S(=O)(=O)c1ccccc1	57*	4	-2	9	-1	240	45	41	31
Nc1ccc2nc(SCc3ccccc3F)sc2c1	52*	-5	-4	.	-3	11	22	.	.
CCc1cccc(NC(=O)C2CCCN2C(=O)Nc2ccc(C)cc2)c1 (stereo unspecified)	18	17	-1	15	-3	-4	.	.	.
O=C(NC1CC1)c1c(O)c2ccccc2[nH]c1=O	69*	33	-2	28	0	18	75*	40	46
CC1(C)Cc2c(c(N3CCCC3)nc3sc4c(N5CCNCC5)ncnc4c23)CO1	26	3	-1	25	1	-26	.	.	.
CN(CCOc1ccc(Cl)cc1)C(=O)C1CCN(C(=O)c2ccc(Cl)cc2)CC1	13	-9	0	3	-2	-15	.	.	.
CC1=NNC(=O)/C1=C\c1cn(-c2ccccc2)nc1-c1ccc(F)cc1	.	-33	-5	8	-3	.	.	.	.
O=C(CCl)NNC(=O)c1c(O)c2ccccc2[nH]c1=O	8	8	-2	3	1	-15	.	.	.
COc1ccc(NC(=O)c2cc3ccccc3o2)cc1OC	20	-1	-2	16	0	1	.	.	.
CCc1nnc2n1N=C(c1ccccc1)CS2	8	9	-1	18	2	-41	.	.	.
CCC(CO)Nc1nc2ccc(Cl)cc2c2ccccc12 (stereo unspecified)	21	1	-4	29	-2	25	.	.	.
Cc1ccc(NN2C(=O)C=C(c3ccccc3)C2=O)cc1	83*	-102	-3	-25	-5	.	72*	96*	62*
COc1cccc2oc3cc(C#CC4(O)CCCCC4)ccc3c(=O)c12	57*	3	-3	-46	-1	-9	60*	62*	48
O=C(/C=C\Nc1ccccn1)c1ccccc1	63*	34	-5	-5	-2	98	46*	59*	54*
CC(C)(C)n1nc(-c2ccc(F)cc2)c2c(N)ncnc21	93*	7	-1	92*	0	-1	93*	96*	92*
CCN(C/C=C/c1ccccc1OC)Cc1ccccc1	12	-7	0	-32	-1	-13	.	.	.
COc1cc(COc2ccc3c(C)c(CCC(=O)O)c(=O)oc3c2)cc(OC)c1OC	13	5	-2	17	-1	-40	.	.	.
O=C(O)c1ccc(N=Nc2c(O)ccc3ncccc23)cc1	55*	-20	-10	-1	1	11	82*	54*	53*
O=C(Nc1nccs1)c1cc2c(s1)-c1ccccc1OC2	54*	-4	-5	16	-4	158	67*	14	18
CC(Sc1ccc(Cl)cc1)C(=O)NCC(c1ccco1)N1CCCCC1 (stereo unspecified)	-1	16	.	.	.	163	.	.	.
Cc1sc2nc(CN3CCCC3)nc(Cl)c2c1C	11	5	-2	37	-3	-12	.	.	.
SMILES	NALP3 yeast inh	PolyA inhibitor	IMP-1 inh	NALP1 inh	VIM-2 inhibitor	Mot1-301 SUMO	NALP3 confirm	Casp1 ASC ctr	NALP3 yeast rt
CCOc1ccc(NC(=O)c2csc3c2CCCC3)cc1	52*	-1	-2	48	-1	10	46	.	.
O=C(CSc1nc(COc2ccccc2)nc2ccccc12)NC1CCCC1	71*	-10	-4	-3	-2	7	40	67*	56*
CC(NS(C)(=O)=O)C(c1cccs1)N1CCN(c2ccc(F)cc2)CC1 (stereo unspecified)	-3	-5	-2	29	-4	33	.	.	.
O=C(O)c1ccc(OCCCCCCOC2CCCCO2)cc1 (stereo unspecified)	10	0	-2	5	-4	-7	.	.	.
COc1ccccc1CC(=O)N1CCCC1	17	-12	-1	7	-4	11	.	.	.
O=C(COc1ccc(Br)cc1Br)NC1CCCC1	62*	17	-2	19	-2	82	56*	53*	47
COc1ccc(Cl)cc1C(=O)Nc1nc2ccccc2[nH]1	72*	-41	-2	38*	1	-13	78*	77*	72*
Cc1ccc(NC(=O)C(=O)NCCCN2CCCC2=O)c(C)c1	12	15	.	.	.	39	.	.	.
Cc1ccc(C(=O)NCC(=O)OCC(=O)c2ccc3c(c2)OCCO3)cc1C	18	1	-6	4	-2	197	.	.	.
COc1cc(NC(=O)c2cc3c(Cl)nc4ccccc4c3s2)cc(OC)c1OC	2	-11	-2	5	-2	14	.	.	.
CSc1nc2ccc(NC(=O)c3ccco3)cc2s1	51*	-11	-6	39	-1	101	58*	56*	54*
Cc1nc(C(=O)N2CCCC(Nc3ccc(C)c(C)c3)C2)cs1 (stereo unspecified)	1	0	-2	-4	0	0	.	.	.
CCOc1ncnc2c1[nH]c1ccccc12	61*	-18	0	.	1	3	82*	.	.
CCc1ccc(CN(C)C(=O)c2cc(COc3cc(C)c(Cl)c(C)c3)on2)nc1	5	0	-4	2	-3	-12	.	.	.
O=C(Nc1ccccc1)c1cc2ccccc2o1	52*	-18	-4	5	-3	-21	51*	53*	53*
COc1cc(OC)cc(-c2cc3cc4c(cc3cn2)OCO4)c1	56*	.	.	.	.	190	56*	50	43
Cc1ccc(CN2CCSc3sccc3C2=O)cc1	81*	-8	-2	26*	0	69	74*	89*	77*
Cc1noc(C)c1NC(=O)Nc1cccc2c1O[C@H](CN(C)C(=O)Nc1ccc(C(F)(F)F)cc1)[C@@H](C)CN([C@H](C)CO)C2=O	3	.	.	.	.	7	.	.	.
